Results from different studies.
Lines come from different studies, so protocols differ.
Target: Myosin-IIIb (MYO3B, Homo sapiens, UniProt Q8WXR4)
One construct used (Q8WXR4 1-1341): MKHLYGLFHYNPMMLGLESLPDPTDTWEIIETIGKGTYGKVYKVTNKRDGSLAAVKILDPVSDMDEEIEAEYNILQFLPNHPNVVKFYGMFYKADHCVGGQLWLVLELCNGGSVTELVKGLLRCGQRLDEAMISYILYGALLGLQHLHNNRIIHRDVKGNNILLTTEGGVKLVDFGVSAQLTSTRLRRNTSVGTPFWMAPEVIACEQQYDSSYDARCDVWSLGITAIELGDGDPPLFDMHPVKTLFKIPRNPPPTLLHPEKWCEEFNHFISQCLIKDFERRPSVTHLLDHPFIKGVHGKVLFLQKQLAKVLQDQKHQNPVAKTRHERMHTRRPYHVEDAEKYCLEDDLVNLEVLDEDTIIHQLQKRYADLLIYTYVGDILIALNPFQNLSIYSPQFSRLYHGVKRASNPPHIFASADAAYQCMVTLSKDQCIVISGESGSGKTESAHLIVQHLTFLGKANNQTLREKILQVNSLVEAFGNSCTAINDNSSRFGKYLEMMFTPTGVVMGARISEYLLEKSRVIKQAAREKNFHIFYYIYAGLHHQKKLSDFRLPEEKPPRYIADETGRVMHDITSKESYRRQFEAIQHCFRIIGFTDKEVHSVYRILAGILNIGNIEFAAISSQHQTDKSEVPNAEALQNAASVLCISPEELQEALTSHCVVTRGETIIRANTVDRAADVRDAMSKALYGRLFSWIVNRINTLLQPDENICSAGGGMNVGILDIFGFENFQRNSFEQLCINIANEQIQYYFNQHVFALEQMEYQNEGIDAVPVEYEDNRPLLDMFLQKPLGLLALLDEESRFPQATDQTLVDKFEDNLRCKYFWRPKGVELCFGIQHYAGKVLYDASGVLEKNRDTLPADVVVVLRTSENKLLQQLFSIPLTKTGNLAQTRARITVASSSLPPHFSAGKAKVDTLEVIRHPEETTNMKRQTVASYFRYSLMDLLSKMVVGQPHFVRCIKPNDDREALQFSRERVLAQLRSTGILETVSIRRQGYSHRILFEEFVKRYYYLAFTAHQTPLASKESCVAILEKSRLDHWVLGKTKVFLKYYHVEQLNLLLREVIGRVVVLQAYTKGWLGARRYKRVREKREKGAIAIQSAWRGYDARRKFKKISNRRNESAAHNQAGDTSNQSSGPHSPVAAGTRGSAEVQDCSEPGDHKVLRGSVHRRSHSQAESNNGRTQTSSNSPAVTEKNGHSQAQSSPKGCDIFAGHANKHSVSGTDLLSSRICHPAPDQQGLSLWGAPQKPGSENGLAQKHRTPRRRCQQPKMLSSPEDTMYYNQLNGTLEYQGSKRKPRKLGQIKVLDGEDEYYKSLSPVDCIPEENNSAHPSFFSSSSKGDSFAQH

SMILES	effect on	action	method	tested at	quantity	value
O=C(O)c1ccc2c3c1cccc3c(=O)n1c3ccccc3nc21	enzyme activity	inhibitor		0.5 µM	remaining activity	96.7%
Nc1ncnc2occ(-c3ccc(NC(=O)Nc4cc(C(F)(F)F)ccc4F)cc3)c12	cell-free assay			20 µM	remaining signal	25%
Cn1nc(C(=O)NCc2ccc(C(=O)O)cc2)cc1-c1ccc2[nH]ccc2c1	binding		competition with immobilised ligand	0.1 µM	remaining binding	100%
CN1CCN(C(=O)c2ccc3cc(CCNc4ccnc5ccc(C#N)cc45)ccc3c2)CC1	binding		competition with immobilised ligand	2 µM	inhibition	> 35%
CC(C)(O)[C@H]1CC[C@H](Nc2ccc3ncc(-c4cccc(C(F)(F)F)c4)n3n2)CC1	enzyme activity	inhibitor		1 µM	remaining activity	85.1%
Cc1ccc(C(=O)Nc2ccc(CN3CCN(C)CC3)c(C(F)(F)F)c2)cc1C#Cc1cnc2cccnn12	enzyme activity			23.5 nM	remaining activity	79%
O=C(Nc1cnn(-c2csc(C(=O)NC3COC3)c2)c1)Nc1ccccc1Cl	enzyme activity	inhibitor		5 µM	remaining activity	128%
C[S+]([O-])c1ccc(-c2nc(-c3ccncc3)c(-c3ccc(F)cc3)[nH]2)cc1 (centres unmarked)	cell-free assay			0.5 µM	remaining signal	104%
Cc1sc(C(=O)NC2COC2)cc1-n1cc(NC(=O)Nc2c(F)cccc2Cl)cn1	enzyme activity	inhibitor		10 µM	remaining activity	73.5%
COc1cc(Cl)c(C(=O)N[C@@H](CN[C@H]2CC[C@@H](N)CC2)Cc2ccc(C#N)cc2)cc1-c1ccc(CN[C@H](C)c2ccc(C)cc2)o1	enzyme activity	inhibitor		1 µM	remaining activity	116%
CSc1cccnc1N1CCN(Cc2nc3ccccc3[nH]2)CC1	binding		competition with immobilised ligand	1 µM	remaining binding	100%
CN1CC(Oc2cnc(C#N)cc2-c2ccn3nc(NC(=O)C4CC4)cc3c2)C1	enzyme activity	inhibitor		1 µM	inhibition	-2%
CCC(=N\O)/C(C)=C/c1ccc(F)cc1	binding		competition with immobilised ligand	1 µM	remaining binding	100%
CCN(CC)CCNC(=O)c1c(C)[nH]c(/C=C2\C(=O)Nc3ccc(Cl)cc32)c1C	enzyme activity	inhibitor		0.5 µM	remaining activity	41.3%
